Measured values from different studies.
Each line is one published result; the experiments were not run side by side.
Effect on: parasite growth

CCCCCCCCCCCCCCCCOP(=O)([O-])OCC[N+](C)(C)C — IC50 (Leishmania amazonensis; MTT; 72 h, promastigote): 15.1 µM
COc1ccc(Sc2ccccc2)c(OC)c1OC — IC50 (Leishmania braziliensis; MTT; 24 h, promastigote): 14.3 µM
CC(C)(C)CC(C)(C)Nc1c(-c2ccc(-c3ccccc3)cc2)nc2ncccn12 — IC50 (Leishmania amazonensis; MTT; 72 h, promastigote): 31.1 µM
C[C@@H]1[C@H](O)[C@@H](C)/C=C/C=C/C=C/C=C/C=C/C=C/C=C/[C@H](O[C@@H]2O[C@H](C)[C@@H](O)[C@H](N)[C@@H]2O)C[C@@H]2O[C@](O)(C[C@@H](O)C[C@@H](O)[C@H](O)CC[C@@H](O)C[C@@H](O)CC(=O)O[C@H]1C)C[C@H](O)[C@H]2C(=O)O — IC50 (Leishmania braziliensis; MTT; 24 h, promastigote): 22 µM
C=C1CC[C@@H]2[C@](C)(CCC[C@]2(C)C(=O)O)[C@H]1CC/C(C)=C/C(=O)O — IC50 (Leishmania amazonensis; 72 h, promastigote): 28 µg/mL
CCCCCCCCc1nc2ncccn2c1NC(C)(C)CC(C)(C)C — IC50 (Leishmania amazonensis; MTT; 72 h, promastigote): 40.6 µM
Oc1ccc(/C=C/c2cc(O)cc(O)c2)cc1 — IC50 (Leishmania amazonensis; MTT; 72 h, promastigote): 97.9 µM
COc1ccc([S+]([O-])c2ccc(OC)c(OC)c2OC)cc1 (stereo not drawn) — IC50 (Leishmania braziliensis; MTT; 24 h, promastigote): 15.2 µM
C=C1CC[C@@H]2[C@](C)(CCC[C@@]2(C)C(=O)O)[C@H]1CCc1ccoc1 — IC50 (Leishmania amazonensis; 72 h, promastigote): 35 µg/mL
N=C(N)c1ccc(OCCCCCOc2ccc(C(=N)N)cc2)cc1 — IC50 (Leishmania amazonensis; imaging; 48 h, intracellular, amastigote): 3.4 µM
C=C1CC[C@@H]2[C@](C)(CCC[C@@]2(C)C(=O)O)[C@H]1CC[C@H](C)CC(=O)O — IC50 (Leishmania amazonensis; 72 h, promastigote): 70 µg/mL
COc1ccc(S(=O)(=O)c2ccc(OC)c(OC)c2OC)cc1 — IC50 (Leishmania braziliensis; MTT; 24 h, promastigote): 32 µM
